Source: ChEMBL document CHEMBL1177683, “Synthesis and pharmacological evaluation of pyrazine N-acylhydrazone derivatives designed as novel analgesic and anti-inflammatory drug candidates” (2010)
Active and inactive are the calls of the source. No cut-off for these calls is given here.

Key:
[1] = system: Mus musculus; test: Antiedematogenic activity in Swiss mouse assessed as inhibition of capsaicin-induced ear edema at 100 umol/kg, po administered 40 mins before capsaicin challenge measured after 30 mins relative to control
[2] = system: Mus musculus; test: Analgesic activity in Swiss mouse assessed as increase in latency of paw licking at 100 umol/kg, po after 120 mins measured for 60 seconds by hot plate test (reference value: 5.6 +/- 0.5 seconds); type: functional
[3] = system: Mus musculus; test: Analgesic activity in Swiss mouse assessed as increase in latency of paw licking at 100 umol/kg, po after 60 mins measured for 60 seconds by hot plate test (reference value: 4.9 +/- 0.5 seconds); type: functional
[4] = system: Mus musculus; test: Analgesic activity against formalin-induced acute pain in Swiss mouse assessed inhibition of nociception at 100 umol/kg, po administered 40 mins before formalin challenge measured for 15 to 30 mins relative to control; type: functional
Outline: (§1)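 Mice, 6 per group, received 20 µL of 2.5% formalin (0.92% formaldehyde in saline) into the ventral surface of the right hind paw. Dosing was 100 µmol/kg po in arabic gum vehicle (10 mL/kg), 40 min beforehand. Time spent licking the injected paw was recorded over 0–5 min (neurogenic phase) and 15–30 min (inflammatory phase). Data are mean ± S.E.M., ANOVA/Dunnett versus vehicle.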

[5] = system: Mus musculus; test: Antiedematogenic activity in Swiss mouse assessed as decrease of capsaicin-induced ear edema weight at 100 umol/kg, po administered 40 mins before capsaicin challenge measured after 30 mins relative to control; parameters: scale not given: the % may be the effect or the level left
[6] = system: Mus musculus; test: Antinociceptive activity in Swiss mouse assessed as inhibition of acetic acid-induced abdominal constrictions at 100 umol/kg, po administered 40 mins before acetic acid challenge measured for 25 mins relative to control; type: functional; details: Abdomen
Outline: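 Mice were dosed at 100 µmol/kg po in arabic gum (10 mL/kg), 40 min before 0.6% v/v acetic acid ip (0.1 mL/10 g). Writhes (abdominal contraction, pelvic rotation, hind-limb extension) were counted for 20 min starting 5 min post-injection. Results are expressed as % inhibition versus vehicle controls. Groups of 6 (control 10), ANOVA/Dunnett.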

[7] = system: Mus musculus; test: Analgesic activity in Swiss mouse assessed as increase in latency of paw licking at 100 umol/kg, po after 150 mins measured for 60 seconds by hot plate test (reference value: 5.1 +/- 0.4 seconds); type: functional
[8] = system: Mus musculus; test: Analgesic activity in Swiss mouse assessed as increase in latency of paw licking at 100 umol/kg, po after 90 mins measured for 60 seconds by hot plate test (reference value: 5.9 +/- 0.8 seconds); type: functional
[9] = system: Mus musculus; test: Analgesic activity against formalin-induced acute pain in Swiss mouse assessed as decrease of time spent in paw licking at 100 umol/kg, po administered 40 mins before formalin challenge measured for 15 to 30 mins; type: functional, organism-based
Outline: as §1

[10] = system: Rattus norvegicus; test: Antiinflammatory effect in complete Freund's adjuvant-induced Wistar rat arthritis model assessed as inhibition of paw edema at 100 umol/kg, po daily once administered on day 14 post adjuvant challenge measured on day 17 post adjuvant challenge; type: functional, organism-based
Outline: (§2)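 Wistar rats (130–170 g) received 0.1 mL complete Freund's adjuvant into the right paw. On day 13, arthritic rats were grouped (n=6) with matched scores. Dosing was 100 µmol/kg po daily from day 14 to 21, with arabic gum vehicle (10 mL/kg) for controls. Paw volume was measured by […] on days 1 and 14–21. Data are mean ± S.E.M., ANOVA/Dunnett.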

[11] = system: Rattus norvegicus; test: Antiinflammatory effect in complete Freund's adjuvant-induced Wistar rat arthritis model assessed as inhibition of paw edema at 100 umol/kg, po daily once administered on day 14 post adjuvant challenge measured on day 16 post adjuvant challenge; type: functional, organism-based
Outline: as §2

[12] = system: Rattus norvegicus; test: Antiinflammatory effect in complete Freund's adjuvant-induced Wistar rat arthritis model assessed as inhibition of paw edema at 100 umol/kg, po daily once administered on day 14 post adjuvant challenge measured on day 21 post adjuvant challenge; type: functional, organism-based
Outline: as §2

[13] = system: Mus musculus; test: Analgesic activity against formalin-induced acute pain in Swiss mouse assessed as decrease of time spent in paw licking at 100 umol/kg, po administered 40 mins before formalin challenge measured for 0 to 5 mins; type: functional, organism-based
Outline: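 Male or female adult Swiss mice (20–30 g, 6–8 weeks), groups of 6, dosed orally in arabic gum vehicle (10 mL/kg) 40 min before 20 µL of 2.5% formalin (0.92% formaldehyde in saline) into ventral surface of right hind paw. Paw-licking time recorded 0–5 min (neurogenic phase) after injection; mean ± S.E.M. versus vehicle controls, ANOVA with Dunnett test.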

Compound | inhibition in vivo at 100 µmol/kg [1] | Time [2] | Time [3] | inhibition in vivo at 100 µmol/kg [4] | Activity [5] | inhibition in vivo at 100 µmol/kg [6] | Time [7] | Time [8] | Activity [9] | Activity [10] | Activity [11] | Activity [12] | Activity [13]
O=C(N/N=C/c1ccc(O)cc1)c1cnccn1 | 42.3% | 5.3 s | 3.1 s | 16.7% | 33.7% | 61.4% | 4 s | 3.4 s | – | – | – | – | –
O=C(N/N=C/c1ccc2c(c1)OCO2)c1cnccn1 | 44.7% | 4.4 s | 2.4 s | 46.7% | 32.3% | 78.2% | 3.2 s | 3 s | Active | – | – | – | –
COc1ccc(/C=N/NC(=O)c2cnccn2)cc1O | 27% | 1.9 s | 2 s | 14.7% | 42.8% | 64.8% | 4.7 s | 4 s | – | – | – | – | –
CC(C)c1ccc(/C=N/NC(=O)c2nc3ccccc3nc2-c2ccccc2)cc1 | 47.5% | 5.4 s | 4.6 s | 66.5% | 30.7% | 77.3% | 4.3 s | 5 s | – | – | – | – | –
O=C(N/N=C/c1ccc(-c2ccccc2)cc1)c1cnccn1 | 47.7% | 4 s | 2.7 s | 46.9% | 32.9% | 57.3% | 4.5 s | 3.5 s | Active | – | – | – | –
CC(C)c1ccc(/C=N/NC(=O)c2cnccn2)cc1 | 46.6% | 5.2 s | 3.3 s | 66.5% | 31.2% | 67.6% | 4.6 s | 4.7 s | Active | – | – | – | –
COc1ccc2c(c1)c(CC(=O)O)c(C)n2C(=O)c1ccc(Cl)cc1 [INDOMETHACIN] | 49.3% | – | – | 39% | 29.7% | 73.1% | – | – | – | – | – | – | –
COc1ccc(/C=N/NC(=O)c2cnccn2)cc1OC | 49.6% | 6.3 s | 4.8 s | 29.1% | 29.5% | 73.6% | 3.8 s | 4.2 s | – | – | – | – | –
Cc1ccc(-c2cc(C(F)(F)F)nn2-c2ccc(S(N)(=O)=O)cc2)cc1 [CELECOXIB] | 56.4% | 4.4 s | 5.5 s | 68.4% | 25.5% | 56.9% | 3.8 s | 5.7 s | – | – | – | – | –
O=C(N/N=C/c1ccncc1)c1cnccn1 | 32.3% | 5.4 s | 3.5 s | 58.4% | 45.7% | 40.4% | 4.5 s | 3.2 s | Active | – | – | – | –
O=C(N/N=C/c1ccccc1)c1cnccn1 | 30.5% | 4 s | 4.4 s | 60.8% | 40.6% | 42.4% | 5.2 s | 4.2 s | Active | – | – | – | –
O=C(N/N=C/c1ccc2ccccc2c1)c1cnccn1 | 35.4% | 4.4 s | 2.8 s | 68% | 37.8% | 68.4% | 4.5 s | 3.5 s | – | – | – | – | –
O=C(N/N=C/c1ccc(F)cc1)c1cnccn1 | 33.1% | 4.8 s | 4.6 s | 72.3% | 39.1% | 74.5% | 3.1 s | 5.4 s | Active | – | – | – | –
CC(C)(C)c1cc(/C=N/NC(=O)c2cnccn2)cc(C(C)(C)C)c1O | 32.3% | 3.4 s | 2.7 s | 26.8% | 39.5% | 71.6% | 5.4 s | 3.4 s | – | – | – | – | –
O=C(N/N=C/c1c2ccccc2cc2ccccc12)c1cnccn1 | 54.7% | 5.6 s | 3.7 s | 45.8% | 26.5% | 33.6% | 6.6 s | 6.2 s | – | – | – | – | –
O=C(N/N=C/c1cc(=O)c2ccccc2o1)c1cnccn1 | 55.3% | 6.2 s | 2.5 s | 52.7% | 26.1% | 86.3% | 4.2 s | 3.5 s | Active | – | – | – | –
COc1cc(/C=N/NC(=O)c2cnccn2)cc(OC)c1OC | 70% | 4.3 s | 4 s | 86% | 17.6% | 97.1% | 5.3 s | 4.8 s | Active | Active | Active | Active | –
COc1cc(/C=N/NC(=O)c2cnccn2)ccc1O | 63.5% | 3.4 s | 2.6 s | 31.8% | 21.3% | 47% | 4.4 s | 3.2 s | – | – | – | – | –
O=C1CCC(N2C(=O)c3ccccc3C2=O)C(=O)N1 (configuration not stated) [THALIDOMIDE] | 25.2% | 6.8 s | 4.8 s | 66.7% | 46.6% | 73.3% | 5.9 s | 7.5 s | – | Active | Active | Active | –
O=C(N/N=C/c1ccccc1O)c1cnccn1 | 42% | 6.4 s | 4 s | 16.2% | 33.9% | 73.1% | 5.2 s | 5.2 s | – | – | – | – | Active
O=C(N/N=C/c1ccccn1)c1cnccn1 | 44.9% | 4.5 s | 2.4 s | 56.4% | 32.2% | 75.5% | 3 s | 4.4 s | Active | – | – | – | –
O=C(N/N=C/c1ccc([N+](=O)[O-])cc1)c1cnccn1 | 41.9% | 4.9 s | 3.1 s | 44.4% | 34% | 40.4% | 4.9 s | 5.4 s | Active | – | – | – | –
O=C(N/N=C/c1ccc(C(F)(F)F)cc1)c1cnccn1 | 48.3% | 2.4 s | 3.1 s | 27.7% | 30.2% | 54.5% | 4 s | 3.9 s | – | – | – | – | –
